Compound activity (PubChem)
Rows were chosen to be rich in hits. Some 9.2% of all compounds tested hit in one or more screens of this group.
Dynein cargo inh – inhibitors of GR-EGFP nuclear translocation, primary screen, dynein cargo transport inhibitor project, imaging, high-content, 3617.4 mouse cells. test concentration mostly 20 µM; stimulated with dexamethasone, 1 µM; active compounds read low. z-score, hits read low. 220,000 tested, 0.47% active;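 active = plate z-score of nuclear minus cytoplasmic receptor signal below a set negative limit, without overly bright fluorescence or cell loss, cut at about -3.5 in these data, passing the limit was not always enough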;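 also: z-score of nuclear minus cytoplasmic ring GR-EGFP intensity difference per well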
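medium = tetracycline-free induction medium containing charcoal-stripped FBS | also added = 1.0 µM final dexamethasone stimulus | schedule = 48 h induction, 1 h compound, 30 min dex at 37 °C | technique = fixed, Hoechst-stained cells imaged at 10x for EGFP | measure = GR-EGFP nuclear translocation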
PTEN del growth – growth suppression of PTEN-null HCT116, primary screen, cell-based, CellTiter-Glo. 140,000 tested, 1.2% active. viability, % at 10 µM. HCT116 PTEN-null viability, 60 h; active compounds read low. AID 827, 2007;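 active = viability at or below a set limit, 4 SD under the median of all tested compounds, cut at about 3.7% in these data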;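 also: PTEN knockout HCT116 line with beta catenin targeted HCT116 as companion control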
HCT116 bCat-KO – primary screen for growth suppressors in beta-catenin knockout HCT116 cells (colon tumor, human) | AID 818, 2007 | viability, % at 10 µM | 140,000 tested, 1.5% active | HCT116 beta-catenin knockout viability, CellTiter-Glo, 60 h; active compounds read low;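 active = viability at or under a set limit, the compound median less 4 SD, cut at about 6% in these data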;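 also: 0% = Hyamine 1622 control at 20 µM and 100% = untreated cell control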
Lmaj promast – Leishmania major promastigote growth inhibition, primary screen. Leishmania major promastigotes, resazurin fluorescence viability. inhibition, % at 10 µM. 200,000 tested, 9% active. AID 1063, 2008; in the data active = inhibition above about 50%;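 also: promastigotes grown with compound for 44 hours at 28 °C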
Autophagy mod – autophagy modulators in MEF cells, primary screen, imaging, high-content, MEF GFP-LC3 | calls only at 10 µM (by protocol) | MEF GFP-LC3 puncta imaging; test concentration mostly 10 µM | 190,000 tested, 0.98% active | AID 463193, 2010;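 active = percentage of spot-positive cells more than 3 SD above its plate mean, without a fluorescence outlier flag or 80% toxicity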;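 also: spot-positive cell cutoff set from DMSO-treated cells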
Lmaj promast 1uM – Leishmania major promastigote growth inhibition, confirmation, 1 µM repeat of primary hits; shares compounds with Lmaj promast; L. major promastigote growth, resazurin fluorescence, 48 h; inhibition, % at 1 µM; 1,100 tested, 13% active; AID 1258, 2008;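 active = inhibition above about 50% in both repeat tests, limit read from the data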
Active calls of the source: *.

Screening CC1(C)CC(=O)c2c(oc3ccc(NS(=O)(=O)c4cccc5cccnc45)cc23)C1 returned Dynein cargo inh 0.29, Lmaj promast 14 and Autophagy mod inactive.
`COc1ccc(C(=O)NCCSc2ccccc2)cc1OC` gave Dynein cargo inh -0.58, Lmaj promast 8 and Autophagy mod inactive.
Screening Cc1ccc(C(CCN)c2ccco2)cc1 (stereo not drawn) returned Dynein cargo inh -0.74, PTEN del growth 96, HCT116 bCat-KO 118, Lmaj promast 98*, Autophagy mod inactive and Lmaj promast 1uM -9.
For O=C(c1ccccc1Sc1ccc([N+](=O)[O-])cc1Cl)N1CCOCC1 the results were Dynein cargo inh 0.62, Lmaj promast 18 and Autophagy mod inactive.
`CCNC(=O)N1CCNC(=O)C1CC(=O)OC` (stereo not drawn) gave Dynein cargo inh -0.24, PTEN del growth 95, HCT116 bCat-KO 99, Lmaj promast -6 and Autophagy mod inactive.
Screening COc1cc2c(cc1NCc1ccccn1)oc1ccccc12 returned Dynein cargo inh -0.16, PTEN del growth 84, HCT116 bCat-KO 85, Lmaj promast 73*, Autophagy mod inactive and Lmaj promast 1uM -16.
Screening N#C/C(=C\C=C\c1ccccc1[N+](=O)[O-])c1nc(-c2ccc3c(c2)OCO3)cs1 returned Dynein cargo inh -0.78, PTEN del growth 88, HCT116 bCat-KO 88, Lmaj promast -2 and Autophagy mod active.
`CCOCCCNS(=O)(=O)c1ccccc1` gave Dynein cargo inh -0.23, PTEN del growth 103, HCT116 bCat-KO 103, Lmaj promast -1 and Autophagy mod inactive.
Screening COc1ccccc1N1CCN(CCCCCCOc2ccc(F)cc2)CC1 returned Dynein cargo inh -0.58, PTEN del growth 54, HCT116 bCat-KO 48, Lmaj promast 22 and Autophagy mod inactive.
COc1ccc2c(c1OC)C(=O)N(c1ccc(C)cc1)C2 was read as Dynein cargo inh 1.1.
For CC12CCC(O)CC1=CCC1C2CCC2(C)C1CCC21CCC(=O)O1 (stereo not drawn) the results were Dynein cargo inh -0.99, PTEN del growth 89, HCT116 bCat-KO 89, Lmaj promast 68*, Autophagy mod inactive and Lmaj promast 1uM -10.
Screening Cc1ccc(S(=O)(=O)N2CCCC(C(=O)NCCCN3CCCCC3C)C2)cc1 (stereo not drawn) returned Dynein cargo inh 0.66, PTEN del growth 93, HCT116 bCat-KO 97, Lmaj promast 19 and Autophagy mod inactive.
Cc1onc(-c2c(Cl)cccc2Cl)c1C(=O)N1CCCc2ccccc21 was read as Dynein cargo inh -0.4, PTEN del growth 23, HCT116 bCat-KO 27, Lmaj promast 92*, Autophagy mod inactive and Lmaj promast 1uM -20.
Screening CCCN(/C=N/c1sc2c(c1C#N)CCCCC2)CCC returned Dynein cargo inh 0.81, PTEN del growth 72, HCT116 bCat-KO 71, Lmaj promast 18 and Autophagy mod inactive.
`NC(C(=O)O)C1CC(Cl)=NO1` (stereo not drawn) gave Dynein cargo inh 0.15, PTEN del growth 94, HCT116 bCat-KO 95, Lmaj promast 100*, Autophagy mod inactive and Lmaj promast 1uM 94*.
`Cc1c(Br)c([N+](=O)[O-])nn1CCCC(=O)Nc1sc2c(c1C#N)CCC2` gave Dynein cargo inh -0.19, PTEN del growth 96, HCT116 bCat-KO 88, Lmaj promast 82*, Autophagy mod inactive and Lmaj promast 1uM -3.
For Cc1cc(C)n(C(=O)CSc2ccc(Cl)cc2)n1 the results were Dynein cargo inh -0.19, PTEN del growth 94, HCT116 bCat-KO 95, Lmaj promast -7 and Autophagy mod inactive.
CC(C)(C)C1CCC2(CC1)Nc1cccc3cccc(c13)N2 was read as Dynein cargo inh -1.3, PTEN del growth 75, HCT116 bCat-KO 75, Lmaj promast 100*, Autophagy mod inactive and Lmaj promast 1uM 64*.
